Here are results for 1 compound from ChEMBL document CHEMBL1629659, “Bronchopulmonary disposition of micafungin in healthy adult volunteers” (Antimicrob Agents Chemother, 2009).

Data set [1] in a line: Drug concentration in healthy human epithelial lining fluid at 150 mg, iv […] measured after 24 hrs of third postdose by urea dilution method. The data set is classed as ADME, organism-based. To be noted: read-out: Drug uptake. In a few lines: (§1)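 The first aspirate was discarded and the rest pooled. Cells were pelleted and lysed. Drug in BAL fluid and pellet was measured by HPLC. Urea in BAL and plasma was measured by colorimetric enzymatic assay. ELF and alveolar-cell levels were derived by urea dilution.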

Data set [2] can be described thus: Drug concentration in Alveolar macrophage cells of healthy human at 150 mg, iv […] measured after 4 hrs of third postdose by urea dilution method. The data set is classed as ADME, organism-based. To be noted: read-out: Drug uptake. In a few lines:
as §1

The nature of data set [3]: Drug concentration in Alveolar macrophage cells of healthy human at 150 mg, iv […] measured after 12 hrs of third postdose by urea dilution method. The format is ADME, organism-based. The conditions noted are these: read-out: Drug uptake. The method in brief:
as §1

The nature of data set [4]: Drug concentration in Alveolar macrophage cells of healthy human at 150 mg, iv […] measured after 24 hrs of third postdose by urea dilution method. The conditions noted are these: read-out: Drug uptake. The data set is classed as ADME, organism-based. In a few lines:
as §1

The subject of data set [5] is Plasma. Description: Plasma concentration in healthy human at 150 mg, iv […] measured before third dose. The data set is classed as ADME, organism-based. The conditions noted are these: in vivo. In a few lines: (§2)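 Healthy volunteers (n=15) were given 150 mg micafungin IV over 1 h every 24 h for three doses. Plasma was sampled before and after the third dose (0, 1, 4, 12, 24 h). Quantitation used modified, validated HPLC with a standard curve linear over 0.05–25.0 μg/ml. Interday CV was ≤11.3% and intraday CV <18%.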

A short description of data set [6]: Plasma concentration in healthy human at 150 mg, iv […] measured after 24 hrs of third postdose. The format is ADME, organism-based. The method in brief:
as §2

Data set [7] can be described thus: Cmax in healthy human plasma at 150 mg, iv […]. The data set is classed as ADME, organism-based. Further details: dose 150 mg, route intravenous. In a few lines:
(§3)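 Fifteen healthy adults received micafungin 150 mg IV, infused over 1 h every 24 h, for three doses. Blood was drawn before the third dose, at end of infusion (1 h), and 4, 12 and 24 h after the third dose. Plasma levels were measured by validated HPLC (linear 0.05–25.0 μg/ml). Parameters came from noncompartmental analysis over the 24-h dosing interval.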

Data set [8] can be described thus: AUC ( 0 to 24 hrs) in healthy human plasma at 150 mg, […]. The format is ADME, organism-based. Further details: dose 150 mg, time < 24 hr, route intravenous. The conditions noted are these: iv. The method in brief:
as §3

A short description of data set [9]: Volume of distribution in healthy human plasma at 150 mg, iv […]. The format is ADME, organism-based. The method in brief: as §3
Data set [10] can be described thus: Clearance at steady state in healthy human plasma at 150 mg, iv […]. The format is ADME, organism-based. The method in brief: as §3
Data set [11] can be described thus: Half life in healthy human plasma at 150 mg, iv […]. The format is ADME, organism-based. The method in brief:
as §3

A short description of data set [12]: AUC ( 0 to 24 hrs) in healthy human epithelial lining fluid at 150 mg, iv […]. The format is ADME, organism-based. Also on record: dose 150 mg, time < 24 hr, route intravenous. The method in brief: (§4)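 Steady-state ELF and alveolar-cell concentrations were derived by urea dilution from BAL, with one bronchoscopy per subject at 4, 12 or 24 h after the third 150 mg IV dose (five subjects per time). A composite AUC over 0–24 h was calculated across subjects by the trapezoidal rule.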

Data set [13] can be described thus: AUC ( 0 to 24 hrs) in Alveolar macrophage cells of healthy human at 150 mg, iv […]. The format is ADME, organism-based. Further details: time < 24 hr, dose 150 mg, route intravenous. The method in brief:
as §4

Data set [14] in a line: Penetration ratio, ratio of AUC for human epithelial lining fluid to AUC for human plasma. The data set is classed as ADME. The conditions noted are these: read-out: Ratio AUC. In a few lines:
(§5)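 Penetration was expressed as composite AUC0-24 in ELF or alveolar cells (urea-dilution-corrected BAL data, trapezoidal rule) divided by plasma AUC0-24 (noncompartmental). Subjects received 150 mg IV daily for three doses.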

Data set [15] in a line: Penetration ratio, ratio of AUC for alveolar macrophage cells of healthy human to AUC for human plasma. The format is ADME, cell-based. To be noted: read-out: Ratio AUC. The method in brief: as §5
The subject of data set [16] is Aspergillus fumigatus. Description: Antimicrobial activity against germinated Aspergillus fumigatus conidia. The data set is classed as functional. The conditions noted are these: read-out: MEC.
Data set [17] relates to Aspergillus fumigatus. Description: Antimicrobial activity against non-germinated Aspergillus fumigatus conidia. The format is functional. To be noted: read-out: MEC.
Data set [18] is described as follows: Ratio of Cmax to MEC for Aspergillus. The data set is classed as functional.
Data set [19] relates to Plasma. Description: Plasma protein binding in healthy human. The format is ADME, cell-free.
The nature of data set [20]: Drug concentration in healthy human epithelial lining fluid at 150 mg, iv QD measured after 4 hrs of third postdose by urea dilution method. The conditions noted are these: read-out: Drug uptake.
Data set [21] in a line: Drug concentration in healthy human epithelial lining fluid at 150 mg, iv QD measured after 12 hrs of third postdose by urea dilution method. To be noted: read-out: Drug uptake.
A short description of data set [22]: Drug concentration in healthy human plasma at 150 mg, iv QD measured after 4 hrs of third postdose by high-pressure liquid chromatography method. To be noted: read-out: Drug uptake.
Data set [23] in a line: Drug concentration in healthy human plasma at 150 mg, iv QD measured after 12 hrs of third postdose by high-pressure liquid chromatography method. To be noted: read-out: Drug uptake.
Data set [24] can be described thus: Drug concentration in healthy human plasma at 150 mg, iv QD measured after 24 hrs of third postdose by high-pressure liquid chromatography method. The conditions noted are these: read-out: Drug uptake.

In general, Cmax refers to the maximum level reached in the sampled fluid or tissue. Broadly, the AUC is concentration integrated over time. The low end stands for low exposure, the high end for high exposure. For orientation: Vd means a proportionality between amount in the body and measured concentration, not a real space. What is called clearance is a measure of how efficiently the substance is removed, as volume per time. As usually defined, the half-life is how long it takes for the measured level to halve. A high value points to slow loss.

Numbered stars: 1 amine (or outer) side, 2 acyl side, 3 side chain; on linkers, the order of the positions; unused ones are H or OH. Bridge positions count the residues as written; N and C are the ends. Square brackets hold non-standard residues; d marks the D form. Peptide text beside a SMILES is read from it. * marks the point of attachment. hTyr(3S-OH,4S-OH,3'-OSO3H) = N[C@H](C(=O)O)[C@H](O)[C@@H](O)c1ccc(O)c(OS(=O)(=O)O)c1; Orn(4R-OH,5R-OH) = O=C([C@H](C[C@@H](O)[C@@H](O)N[*:3])N[*:1])[*:2]; Pro(3S-OH,4S-Me) = C[C@H]1CN[C@H](C(=O)O)[C@H]1O; X1 = CCCCCOc1ccc(-c2cc(-c3ccc(C(=O)*)cc3)no2)cc1; Gln(3R-OH) = NC(=O)C[C@@H](O)[C@H](N)C(=O)O; Hyp = O=C(O)[C@@H]1C[C@@H](O)CN1

Turning to `CCCCCOc1ccc(-c2cc(-c3ccc(C(=O)N[C@H]4C[C@@H](O)[C@@H](O)NC(=O)[C@@H]5[C@@H](O)[C@@H](C)CN5C(=O)[C@H]([C@H](O)CC(N)=O)NC(=O)[C@H]([C@H](O)[C@@H](O)c5ccc(O)c(OS(=O)(=O)O)c5)NC(=O)[C@@H]5C[C@@H](O)CN5C(=O)[C@H]([C@@H](C)O)NC4=O)cc3)no2)cc1` [MICAFUNGIN] (X1-[Orn(4R-OH,5R-OH)]T[Hyp][hTyr(3S-OH,4S-OH,3'-OSO3H)][Gln(3R-OH)][Pro(3S-OH,4S-Me)]; lactam 1-C), the concentration at 24 h turned out to be 430 ng/mL in data set [1], 14600 ng/mL in [4], 4670 ng/mL in data set [6] and 4800 ng/mL in data set [24]. The concentration at 4 h in [2] is 10400 ng/mL; in [20], 520 ng/mL; in [22], 14800 ng/mL. Moreover, the concentration at 12 h in [3] amounted to 8400 ng/mL; in [21], 440 ng/mL; in [23] it was 7400 ng/mL. This compound registered a Cp in the data set with Plasma [5] of 4280 ng/mL. In data set [7], this compound had a Cmax of 19100 ng/mL. In addition, the AUC at 24 h in data set [8] is 220 µg·h/mL; in data set [12], 10.2 µg·h/mL; in [13], 234 µg·h/mL. In data set [9], this compound gave a volume of distribution (Vd) of 15 L. For the same compound, the clearance in data set [10] was 11.7 mL/min. This compound showed a half-life in data set [11] of 14.7 h. Also, the values for the Kp in data set [14] and in data set [15] were 5 and 106, respectively. For the same compound, the minimal effective concentration in the data set with Aspergillus fumigatus [16] was 0.25 µg/mL; in the data set on Aspergillus fumigatus [17], 0.06 µg/mL. Further, in data set [18], the Ratio amounted to 10. Besides, the PPB in the data set on Plasma [19] is 99%.
